# Source: PubChem BioAssay
# This is a sample that favours compounds with a hit; in the whole collection about 2.6% have one here.
# SENP6 block: SENP6 protease inhibitors, primary screen, biochemical, luminescence, uHTS; Sentrin-specific protease 6 (Homo sapiens), Q9GZR1; Recombinant SENP6 catalytic domain, aminoluciferin luminescence; inhibition, % at 10 µM; 1.8% of 330,000 active; AID 2599, 2010;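 active = inhibition above about 50% at the single tested dose, limit read from the data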;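 note: plate controls were DMSO wells with enzyme for no effect and DMSO wells lacking enzyme for full effect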
# Target sequence (Q9GZR1 628-1112 limits assumed): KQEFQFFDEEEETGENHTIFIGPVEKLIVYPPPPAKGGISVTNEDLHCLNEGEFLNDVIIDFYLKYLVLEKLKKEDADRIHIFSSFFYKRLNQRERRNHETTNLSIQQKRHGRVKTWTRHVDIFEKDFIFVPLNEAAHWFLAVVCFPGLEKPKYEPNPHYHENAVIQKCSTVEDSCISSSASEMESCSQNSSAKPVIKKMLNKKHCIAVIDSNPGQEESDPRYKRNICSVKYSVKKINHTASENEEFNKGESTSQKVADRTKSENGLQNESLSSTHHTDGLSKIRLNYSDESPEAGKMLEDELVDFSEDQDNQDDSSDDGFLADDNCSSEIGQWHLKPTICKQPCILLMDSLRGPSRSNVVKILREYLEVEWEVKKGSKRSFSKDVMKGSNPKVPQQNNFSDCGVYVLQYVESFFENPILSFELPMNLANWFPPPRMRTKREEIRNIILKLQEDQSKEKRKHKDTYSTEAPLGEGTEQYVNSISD
# SENP1 FRET inh: human SENP1 catalytic domain inhibitors, primary screen, biochemical, FRET, uHTS; Sentrin-specific protease 1 (Homo sapiens), Q9P0U3; AID 624204, 2012; 0.21% of 360,000 active; inhibition, % at 10 µM; recombinant SENP1 catalytic domain, CyPet-SUMO1-YPet FRET cleavage;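 active = inhibition at least 30% at 10 µM, raw YFP signal under a set limit, fluorescence ratio 0.5 to 1.5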;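 note: 0% = enzyme with DMSO and 100% = no enzyme wells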
#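 Assay system – human recombinant His6-tagged SENP1 catalytic domain enzyme · Input – SENP1 enzyme, 20 pM final · Buffer or medium – Tris pH 8 buffer plus EDTA, NaCl, BME, BSA, NP40, catalase · Schedule – 50 min reaction at room temperature · Technique – FRET read of cyan and yellow fluorescence · Control set – no-enzyme wells low, DMSO-plus-enzyme wells high control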
# SENP7 inh: SENP7 protease inhibitors, primary screen, biochemical, luminescence, uHTS. recombinant SENP7, Z-RLRGG-aminoluciferin luminescence, 40 min. inhibition, % at 5 µM. Sentrin-specific protease 7 (Homo sapiens), Q9BQF6. AID 434973, 2010. 1.5% of 330,000 active;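 active = inhibition above about 50% at the single test dose, limit read from the data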;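 note: plate controls were DMSO with enzyme for no effect and no enzyme buffer wells for full effect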
# SENP8 block-1: SENP8 protease inhibitors, primary screen, biochemical, luminescence; Sentrin-specific protease 8 (Homo sapiens), Q96LD8; purified SENP8, Z-RLRGG-aminoluciferin cleavage; inhibition, % at 10 µM; 1.2% of 330,000 active; AID 2540, 2010; in the data active = inhibition above about 50%
# Platelet DG rel: inhibitors of platelet dense granule secretion, primary screen, cell-based, MLPCN, human platelets. human platelet-rich plasma, SFLLRN dense granule ATP release, luminescence. inhibition, %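 (compounds screened at 7.5 µM in platelet-rich plasma)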. 0.22% of 300,000 active. AID 1663, 2009;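 active = mean replicate score, as percent of positive control, at or above 50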
# SENP8 block-2: human SENP8 protease inhibitors, primary screen, biochemical, fluorescence, Nedd8 protein substrate, uHTS. AID 602440, 2012. inhibition, % at 20 µM. recombinant SENP8. Sentrin-specific protease 8 (Homo sapiens), Q96LD8. 0.64% of 360,000 active; in the data active = inhibition mostly above about 40%, no sharp cut-off; inactive = mostly below about 27%
# SENP8 inh conf: human SENP8 protease inhibitors, confirmation, biochemical, Nedd8 protein substrate, single concentration; shares compounds with SENP8 block-2; purified SENP8, Nedd8-AMC/pro-Nedd8 cleavage fluorescence, 30 min; inhibition, % at 25 µM; 15% of 1,400 active; AID 624319, 2012; in the data active = inhibition mostly above about 39%, no sharp cut-off; inactive = mostly below about 34%
# SENP1 conf: human SENP1 catalytic domain inhibitors, confirmation, biochemical, FRET endpoint, single concentration | AID 651678, 2012 | recombinant SENP1, CyPet-SUMO1-YPet FRET cleavage | 34% of 520 active | inhibition, % at 10 µM | shares compounds with SENP1 FRET inh; in the data active = inhibition mostly above about 35%, no sharp cut-off; inactive = mostly below about 32%;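 note: 0% = enzyme with DMSO and 100% = no enzyme control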
# SENP1 kinetic: human SENP1 catalytic domain inhibitors, confirmation, biochemical, kinetic FRET, single concentration; shares compounds with SENP1 FRET inh; recombinant SENP1, CyPet-SUMO1-YPet FRET kinetic cleavage; inhibition, % at 10 µM; 26% of 520 active; AID 651690, 2012; in the data active = inhibition mostly above about 32%, no sharp cut-off; inactive = mostly below about 29%;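 note: 0% = DMSO with enzyme and 100% = no enzyme substrate only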
# Numbers without * were called inactive; . = not tested or not shown; ! = not active in a repeat.
SMILES,SENP6 block,SENP1 FRET inh,SENP7 inh,SENP8 block-1,Platelet DG rel,SENP8 block-2,SENP8 inh conf,others
C=CCN1CC[C@]23c4c5ccc(O)c4OC2[C@H](O)CC[C@@]3(O)[C@H]1C5 (stereo partly specified),1,-2,1,3,.,4,.,
O=[N+]([O-])c1ccc(N2CCCC2)c2ncccc12,34,-33,-3,10,12,81*,27,
O=c1cc(C2CCNCC2)[nH][nH]1,6,-1,18,-2,1,55*,19,
CN1CCN(c2c(F)cc([N+](=O)[O-])c(N)c2Br)CC1,-8,3,-4,-3,-10,25,.,
CN1C(=O)C(Cc2ccsc2)C(=O)N(C)C1=O,0,0,1,5,-5,47*,35,
NC(Cc1cc(O)c(O)cc1O)C(=O)O (stereo unspecified),-33,.,-13,6,.,.,.,
CCN1C(=O)C(=Cc2ccc(N3CCOCC3)o2)C(=O)N(CC)C1=S,10,49*,-3,5,3,22,.,SENP1 conf=19;SENP1 kinetic=10
O=[N+]([O-])c1ccccc1CN1CC=C(c2ccc(F)cc2)CC1,7,-3,-6,-1,-3,44*,12,
COC1CC2C=C(C)C=CC=CC(=O)NC(c3ccccc3)CC=CCCC(O)CC(=O)C2=C1O (stereo unspecified),.,-12,.,.,.,-10,.,
O=C1NC(=O)C(Nc2ccc(Cl)c(Cl)c2)C(=O)N1,.,-2,.,.,.,65*,76*,
Cc1ccc(Cn2nc(C(=O)Nc3ccc(Br)cc3)cc2C)cc1,-1,3,5,2,19,16,.,
CC1=NN=C(c2ccc(N)cc2)c2cc3c(cc2C1)OCO3,-20,43*,1,-7,.,-132,.,SENP1 conf=6;SENP1 kinetic=-3
O=C1NCN(c2ccccc2)C12CCN(C(CCc1ccccc1)c1nnnn1C1CCCCC1)CC2 (stereo unspecified),.,-1,.,.,.,16,.,
CCNCCNc1ccc([N+](=O)[O-])c2cccnc12,8,-9,9,5,-4,63*,19,
O=[N+]([O-])c1ccc(NCCO)c2ncccc12,11,-18,10,9,-10,27,.,
COc1ccccc1CCNC(=O)CCC(=O)N1CC2C[C@@H](C1)Cn1c2cccc1=O,-6,0,-4,2,3,46*,1,
Nc1c([N+](=O)[O-])cc(F)c(N2CCNCC2)c1Br,-9,2,0,-2,6,44*,7,
COc1ccc(-n2nnnc2C(CCc2ccccc2)N2CCC(n3c(=O)[nH]c4ccccc43)CC2)cc1 (stereo unspecified),.,1,.,.,.,35,.,
CN1CC[C@@]2(C)c3cc(O)ccc3N(C)[C@@H]12,.,-5,.,.,.,44*!,62*,
CC12CN3CC(C)(CN(C1)C31CCOCC1)C2=O,5,1,-7,-2,-26,41*,5,
CCOC(=O)c1cc2ccccc2n1C1CCN(Cc2ccccc2)CC1,.,2,.,.,.,-8,.,
Nc1c(C(=O)NCc2ccco2)c2nc3ccccc3nc2n1Cc1ccccc1,16,-25,14,11,-3,-395,.,
NC(Cc1ccccc1Cl)c1nn[nH]n1 (stereo unspecified),.,-1,.,.,.,9,.,
COc1ccc(P2(=O)Nc3ccccc3N2)cc1,24,38*,5,9,-1,-23,.,SENP1 conf=94*;SENP1 kinetic=60*
O=C1NCN(c2ccccc2)C12CCN(C(c1cc3ccccc3o1)c1nnnn1C1CCCCC1)CC2 (stereo unspecified),.,1,.,.,.,32,.,
SMILES,SENP6 block,SENP1 FRET inh,SENP7 inh,SENP8 block-1,Platelet DG rel,SENP8 block-2,SENP8 inh conf,others
CN1C(=O)C(=Cc2ccc(Sc3ccccc3)o2)C(=O)N(C)C1=S,-8,-2,6,4,0,8,.,
CCCCCCn1c(N)c(C(=O)NCCN2CCOCC2)c2nc3ccccc3nc21,36,-25,22,7,1,-432,.,
COc1cc(C2c3cc(O)c(OC)cc3CC3C(=O)OCC32)ccc1O (stereo unspecified),.,0,.,.,.,44*,5,
C1=C(CCNCc2ccccc2)CCCC1,-12,-1,-15,-10,3,2,.,
O=C1CC2OCC=C3CN4CCC56c7ccccc7N1C5C2C3CC46O (stereo unspecified),.,-10,.,.,.,-2,.,
OCCOc1ccccc1,-5,-1,-4,3,.,46*,10,
CC(=O)OC1CC2OC3C=C(C)CCC3(C)C1(C)C21CO1 (stereo unspecified),.,2,.,.,.,21,.,
CCOC(=O)[C@]12Cc3cc(Cl)ccc3[C@H]1N(C1CCCCC1)C(=O)c1cc(OC)ccc12,.,-1,.,.,.,-1,.,
O=C1c2ccccc2-n2nnc(-c3ccccc3)c2C2c3cc(Br)ccc3CCN12 (stereo unspecified),.,1,.,.,.,10,.,
COc1ccc(C(c2nnnn2-c2ccc3c(c2)OCCO3)N2CCC3(CC2)C(=O)NCN3c2ccccc2)cc1 (stereo unspecified),.,1,.,.,.,17,.,
CCC1C2CC3C4N(C)c5ccccc5C45CC(C2C5O)N3C1O (stereo unspecified),.,2,.,.,.,13,.,
O=P1(NCCCl)OCCC(OO)N1CCCl (stereo unspecified),.,-13,.,.,.,-12,.,
COc1ccc(NP2(=O)NCCCN2)cc1,.,5,.,.,.,13,.,
c1cncc(C2CCCCN2)c1 (stereo unspecified),7,1,0,-3,2,55*,10,
O=C(O)c1ccc([N+](=O)[O-])c([N+](=O)[O-])c1,.,3,.,.,.,40*,32,
CCN1CCN(c2cc(N3CCCC3)c([N+](=O)[O-])cc2F)CC1,-15,6,-1,-3,-2,42*,20,
Cc1nonc1OCCNCCNc1ccc([N+](=O)[O-])c2cccnc12,1,-36,0,3,-11,43*,20,
COc1ccc2c(c1)NP(=S)(c1ccccc1)N2C (stereo unspecified),.,2,.,.,.,54*,28,
